In brackets after ≈: the same amount, converted by molar mass. Residues, ends and D or L forms follow the SMILES beside them.
Key:
[1] = tested on: Staphylococcus epidermidis; test: Antimicrobial activity against Staphylococcus epidermidis ATCC 12228 after 24 hrs by broth dilution method; assay type: functional; conditions: ATCC 12228, 24 h
In short: (§1)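 Strains stored at −70 °C, grown at 30 °C on blood agar, suspended in physiological saline to OD595 0.1, diluted 10× in saline. 2 µL inoculum added to 100 µL nutrient broth with yeast extract. Peptides dissolved in ethanol (4 g/L), diluted in water (1 g/L), then two-fold in broth (64 to 1 mg/L). Incubated at 30 °C; MIC read as lowest concentration inhibiting growth at 24 h.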

Proteus mirabilis = test: Antimicrobial activity against Proteus mirabilis 1190901236 after 24 hrs by broth dilution method; assay type: functional; conditions: Proteus mirabilis, 1190901236, 24 h; in short: as §1
Pseudomonas aeruginosa = test: Antimicrobial activity against Pseudomonas aeruginosa ATCC 27853 after 24 hrs by broth dilution method; assay type: functional; conditions: ATCC 27853, 24 h; in short: as §1
Staphylococcus aureus = test: Antimicrobial activity against Staphylococcus aureus ATCC 29213 after 24 hrs by broth dilution method; assay type: functional; conditions: ATCC 29213, 24 h; in short: as §1
Enterobacter cloacae = test: Antimicrobial activity against Enterobacter cloacae 1190900252 after 24 hrs by broth dilution method; assay type: functional; conditions: Enterobacter cloacae, 1190900252, 24 h; in short: as §1
Klebsiella pneumoniae = test: Antimicrobial activity against Klebsiella pneumoniae 1190901525 after 24 hrs by broth dilution method; assay type: functional; conditions: Klebsiella pneumoniae, 1190901525, 24 h; in short: as §1
Escherichia coli = test: Antimicrobial activity against Escherichia coli ATCC 25922 after 24 hrs by broth dilution method; assay type: functional; conditions: ATCC 25922, 24 h; in short: as §1
Enterococcus faecalis = test: Antimicrobial activity against Enterococcus faecalis ATCC 29212 after 24 hrs by broth dilution method; assay type: functional; conditions: ATCC 29212, 24 h; in short: as §1
Bacillus cereus = test: Antimicrobial activity against Bacillus cereus ATCC 11778 after 24 hrs by broth dilution method; assay type: functional; conditions: ATCC 11778, 24 h; in short: as §1
[2] = Toxicity in human erythrocytes assessed as hemolytic activity after 4 hrs; assay type: cell-based; conditions: erythrocyte
In short: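 Heparinized fresh blood spun at 1000 g, 10 °C; erythrocytes washed three times in 0.85% saline and diluted to 1/25 packed volume. Peptide stocks 1.5 mM in 30% DMSO/saline, serially two-fold diluted in saline. Cells added, then incubated 4 h at 37 °C and centrifuged. Supernatant A405 read against 1% Triton X-100 as full lysis; single experiment run in triplicate.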

Compound | MIC [1] | MIC (Proteus mirabilis) | MIC (Pseudomonas aeruginosa) | MIC (Staphylococcus aureus) | MIC (Enterobacter cloacae) | MIC (Klebsiella pneumoniae) | MIC (Escherichia coli) | MIC (Enterococcus faecalis) | MIC (Bacillus cereus) | HD100 [2]
CC(C)C[C@@H]1NC(=O)[C@H](CCCN)NC(=O)[C@H](C(C)C)NC(=O)[C@@H]2CCCN2C(=O)[C@@H](Cc2ccccc2)NC(=O)[C@H](CC(C)C)NC(=O)[C@H](CCCN)NC(=O)[C@H](C(C)C)NC(=O)[C@H](CCCN)NC(=O)[C@H](CC(C)C)NC(=O)[C@@H]2O[C@H](CNC(=O)[C@H](C(C)C)NC(=O)[C@@H](CCCN)NC1=O)[C@@H](OCc1ccccc1)[C@@H]2OCc1ccccc1 | 8 µg/mL (≈ 4.77 µM) | > 64 µg/mL | 64 µg/mL (≈ 38.2 µM) | 8 µg/mL (≈ 4.77 µM) | 32 µg/mL (≈ 19.1 µM) | 32 µg/mL (≈ 19.1 µM) | 32 µg/mL (≈ 19.1 µM) | 16 µg/mL (≈ 9.54 µM) | 8 µg/mL (≈ 4.77 µM) | 500 µM
CC(C)C[C@@H]1NC(=O)[C@H](CCCN)NC(=O)[C@H](C(C)C)NC(=O)[C@@H]2CCCN2C(=O)[C@@H](Cc2ccccc2)NC(=O)[C@H](CC(C)C)NC(=O)[C@H](CCCN)NC(=O)[C@H](C(C)C)NC(=O)[C@H](CCCN)NC(=O)[C@H](CC(C)C)NC(=O)[C@@H]2O[C@H](CNC(=O)[C@H](C(C)C)NC(=O)[C@@H](CCCN)NC1=O)[C@@H](OCc1ccccc1)[C@@H]2O | 8 µg/mL (≈ 5.04 µM) | > 64 µg/mL | 64 µg/mL (≈ 40.3 µM) | 16 µg/mL (≈ 10.1 µM) | 32 µg/mL (≈ 20.2 µM) | 32 µg/mL (≈ 20.2 µM) | 32 µg/mL (≈ 20.2 µM) | 32 µg/mL (≈ 20.2 µM) | 8 µg/mL (≈ 5.04 µM) | 500 µM
CC(C)C[C@@H]1NC(=O)[C@H](CCCN)NC(=O)[C@H](C(C)C)NC(=O)[C@@H]2CCCN2C(=O)[C@@H](Cc2ccccc2)NC(=O)[C@H](CC(C)C)NC(=O)[C@H](CCCN)NC(=O)[C@H](C(C)C)NC(=O)[C@H](CCCN)NC(=O)[C@H](CC(C)C)NC(=O)[C@@H]2O[C@H](CNC(=O)[C@H](C(C)C)NC(=O)[C@H](CCCN)NC1=O)[C@@H](OCc1ccccc1)[C@@H]2O | 4 µg/mL (≈ 2.52 µM) | > 64 µg/mL | 16 µg/mL (≈ 10.1 µM) | 4 µg/mL (≈ 2.52 µM) | 16 µg/mL (≈ 10.1 µM) | 16 µg/mL (≈ 10.1 µM) | 16 µg/mL (≈ 10.1 µM) | 8 µg/mL (≈ 5.04 µM) | 4 µg/mL (≈ 2.52 µM) | 15.6 µM
CC(C)C[C@@H]1NC(=O)[C@H](CCCCN)NC(=O)[C@H](C(C)C)NC(=O)[C@@H]2CCCN2C(=O)[C@@H](Cc2ccc(O)cc2)NC(=O)[C@H](CC(C)C)NC(=O)[C@H](CCCCN)NC(=O)[C@H](C(C)C)NC(=O)[C@H](CCCCN)NC(=O)[C@H](CC(C)C)NC(=O)[C@@H]2CCCN2C(=O)[C@@H](Cc2ccc(O)cc2)NC(=O)[C@H](C(C)C)NC(=O)[C@@H](CCCCN)NC1=O (HELM PEPTIDE1{K.L.[dK].V.[dY].P.L.K.V.K.L.[dY].P.V}$PEPTIDE1,PEPTIDE1,1:R1-14:R2$$$V2.0) | 8 µg/mL (≈ 4.79 µM) | > 64 µg/mL | > 64 µg/mL | 64 µg/mL (≈ 38.3 µM) | 64 µg/mL (≈ 38.3 µM) | 64 µg/mL (≈ 38.3 µM) | 64 µg/mL (≈ 38.3 µM) | 64 µg/mL (≈ 38.3 µM) | 16 µg/mL (≈ 9.58 µM) | 500 µM
CC(C)C[C@@H]1NC(=O)[C@H](CCCCN)NC(=O)[C@H](C(C)C)NC(=O)[C@@H]2CCCN2C(=O)[C@@H](Cc2ccc(O)cc2)NC(=O)[C@H](CC(C)C)NC(=O)[C@H](CCCCN)NC(=O)[C@H](C(C)C)NC(=O)[C@H](CCCCN)NC(=O)[C@H](CC(C)C)NC(=O)[C@@H]2CCCN2C(=O)[C@@H](Cc2ccc(O)cc2)NC(=O)[C@H](C(C)C)NC(=O)[C@H](CCCCN)NC1=O (HELM PEPTIDE1{K.L.K.V.[dY].P.L.K.V.K.L.[dY].P.V}$PEPTIDE1,PEPTIDE1,1:R1-14:R2$$$V2.0) | 64 µg/mL (≈ 38.3 µM) | > 64 µg/mL | > 64 µg/mL | > 64 µg/mL | > 64 µg/mL | > 64 µg/mL | > 64 µg/mL | 32 µg/mL (≈ 19.2 µM) | 32 µg/mL (≈ 19.2 µM) | 3.9 µM
CC(C)C[C@@H]1NC(=O)[C@H](CCCN)NC(=O)[C@H](C(C)C)NC(=O)[C@@H]2CCCN2C(=O)[C@@H](Cc2ccccc2)NC(=O)[C@H](CC(C)C)NC(=O)[C@H](CCCN)NC(=O)[C@H](C(C)C)NC(=O)[C@H](CCCN)NC(=O)[C@H](CC(C)C)NC(=O)[C@@H]2O[C@H](CNC(=O)[C@H](C(C)C)NC(=O)[C@H](CCCN)NC1=O)[C@@H](OCc1ccccc1)[C@@H]2OCc1ccccc1 | 4 µg/mL (≈ 2.38 µM) | > 64 µg/mL | 16 µg/mL (≈ 9.54 µM) | 4 µg/mL (≈ 2.38 µM) | 32 µg/mL (≈ 19.1 µM) | 32 µg/mL (≈ 19.1 µM) | 16 µg/mL (≈ 9.54 µM) | 8 µg/mL (≈ 4.77 µM) | 2 µg/mL (≈ 1.19 µM) | 15.6 µM
CC(C)C[C@@H]1NC(=O)[C@H](CCCN)NC(=O)[C@H](C(C)C)NC(=O)[C@@H]2CCCN2C(=O)[C@@H](Cc2ccccc2)NC(=O)[C@H](CC(C)C)NC(=O)[C@H](CCCN)NC(=O)[C@H](C(C)C)NC(=O)[C@H](CCCN)NC(=O)[C@H](CC(C)C)NC(=O)[C@@H]2CCCN2C(=O)[C@@H](Cc2ccccc2)NC(=O)[C@H](C(C)C)NC(=O)[C@H](CCCN)NC1=O | 8 µg/mL (≈ 5.06 µM) | > 64 µg/mL | 64 µg/mL (≈ 40.5 µM) | 16 µg/mL (≈ 10.1 µM) | 64 µg/mL (≈ 40.5 µM) | 64 µg/mL (≈ 40.5 µM) | 32 µg/mL (≈ 20.2 µM) | 8 µg/mL (≈ 5.06 µM) | 16 µg/mL (≈ 10.1 µM) | 3.9 µM
CC(C)C[C@@H]1NC(=O)[C@H](CCCN)NC(=O)[C@H](C(C)C)NC(=O)[C@@H]2CCCN2C(=O)[C@@H](Cc2ccccc2)NC(=O)[C@H](CC(C)C)NC(=O)[C@H](CCCN)NC(=O)[C@H](C(C)C)NC(=O)[C@H](CCCN)NC(=O)[C@H](CC(C)C)NC(=O)[C@@H]2O[C@H](CNC(=O)[C@H](C(C)C)NC(=O)[C@H](CCCN)NC1=O)[C@@H](O)[C@@H]2O | 4 µg/mL (≈ 2.67 µM) | > 64 µg/mL | 16 µg/mL (≈ 10.7 µM) | 8 µg/mL (≈ 5.34 µM) | 16 µg/mL (≈ 10.7 µM) | 16 µg/mL (≈ 10.7 µM) | 8 µg/mL (≈ 5.34 µM) | 8 µg/mL (≈ 5.34 µM) | 4 µg/mL (≈ 2.67 µM) | 31.3 µM
CC(C)C[C@@H]1NC(=O)[C@H](CCCN)NC(=O)[C@H](C(C)C)NC(=O)[C@@H]2CCCN2C(=O)[C@@H](Cc2ccccc2)NC(=O)[C@H](CC(C)C)NC(=O)[C@H](CCCN)NC(=O)[C@H](C(C)C)NC(=O)[C@@H]2CCCN2C(=O)[C@@H](Cc2ccccc2)NC1=O [GRAMICIDIN S] (HELM PEPTIDE1{L.[dF].P.V.[Orn].L.[dF].P.V.[Orn]}$PEPTIDE1,PEPTIDE1,1:R1-10:R2$$$V2.0) | 4 µg/mL (≈ 3.5 µM) | > 64 µg/mL | 64 µg/mL (≈ 56.1 µM) | 4 µg/mL (≈ 3.5 µM) | 64 µg/mL (≈ 56.1 µM) | 64 µg/mL (≈ 56.1 µM) | 32 µg/mL (≈ 28 µM) | 8 µg/mL (≈ 7.01 µM) | 4 µg/mL (≈ 3.5 µM) | 62.5 µM
CC(C)C[C@@H]1NC(=O)[C@H](CCCN)NC(=O)[C@H](C(C)C)NC(=O)[C@@H]2CCCN2C(=O)[C@@H](Cc2ccccc2)NC(=O)[C@H](CC(C)C)NC(=O)[C@H](CCCN)NC(=O)[C@H](C(C)C)NC(=O)[C@H](CCCN)NC(=O)[C@H](CC(C)C)NC(=O)[C@@H]2CCCN2C(=O)[C@@H](Cc2ccccc2)NC(=O)[C@H](C(C)C)NC(=O)[C@@H](CCCN)NC1=O | 8 µg/mL (≈ 5.06 µM) | > 64 µg/mL | 8 µg/mL (≈ 5.06 µM) | 8 µg/mL (≈ 5.06 µM) | 32 µg/mL (≈ 20.2 µM) | 32 µg/mL (≈ 20.2 µM) | 64 µg/mL (≈ 40.5 µM) | 16 µg/mL (≈ 10.1 µM) | 16 µg/mL (≈ 10.1 µM) | 125 µM
CC(C)C[C@@H]1NC(=O)[C@H](CCCN)NC(=O)[C@H](C(C)C)NC(=O)[C@@H]2CCCN2C(=O)[C@@H](Cc2ccccc2)NC(=O)[C@H](CC(C)C)NC(=O)[C@H](CCCN)NC(=O)[C@H](C(C)C)NC(=O)[C@H](CCCN)NC(=O)[C@H](CC(C)C)NC(=O)[C@@H]2O[C@H](CNC(=O)[C@H](C(C)C)NC(=O)[C@@H](CCCN)NC1=O)[C@@H](O)[C@@H]2O | 16 µg/mL (≈ 10.7 µM) | > 64 µg/mL | > 64 µg/mL | > 64 µg/mL | 64 µg/mL (≈ 42.8 µM) | > 64 µg/mL | 64 µg/mL (≈ 42.8 µM) | > 64 µg/mL | 64 µg/mL (≈ 42.8 µM) | > 500 µM

Reference: ChEMBL document CHEMBL1811906, “Synthesis and evaluation of strand and turn modified ring-extended gramicidin S derivatives” (Bioorg Med Chem, 2011)
